# Assay: MAD phase pharmacokinetics
# Format: in vivo, human
# Conditions: for AUC / Cmax / concentration at 11 day / concentration at 12 day / concentration at 13 day / concentration at 14 day / Tmax / concentration at 1 day: human, plasma, oral; for AUC: AUC τ; for Cmax: C max; for concentration at 11 day / concentration at 12 day / concentration at 13 day / concentration at 14 day / concentration at 1 day: C trough; for concentration at 11 day: day 11; for concentration at 12 day: day 12; for concentration at 13 day: day 13
# Procedure, shortened: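 MAD phase, 2–15 mg q.d. oral for 14 days. Plasma was sampled predose daily and 15 min–48 h on days 1 and 14. Urine was pooled over 24 h on days 1 and 14. One CSF sample was taken 3 h postdose on day 7 (10 mg cohort). All matrices were assayed by validated LC-MS/MS. Derived: Cmax, Tmax, t1/2, AUCτ, Ctrough, peak-to-trough ratio, accumulation ratios, and CSF/plasma ratio corrected for protein binding. Results reported as geometric means (95% CI) and medians.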
# [1] = 2 mg, GeoMean, MAD 2 mg q.d., day 14
# [2] = 2 mg, Median, MAD 2 mg q.d., day 14
# [3] = 5 mg, GeoMean, MAD 5 mg q.d., day 1
# [4] = 5 mg, GeoMean, MAD 5 mg q.d., day 14
# [5] = 5 mg, Median, MAD 5 mg q.d., day 1
# [6] = 5 mg, Median, MAD 5 mg q.d., day 14
# [7] = 10 mg, GeoMean, MAD 10 mg q.d., day 1
# [8] = 10 mg, GeoMean, MAD 10 mg q.d., day 14
# [9] = 10 mg, Median, MAD 10 mg q.d., day 1
# [10] = 10 mg, Median, MAD 10 mg q.d., day 14
# [11] = 15 mg, GeoMean, MAD 15 mg q.d., day 1
# [12] = 15 mg, GeoMean, MAD 15 mg q.d., day 14
# [13] = 15 mg, Median, MAD 15 mg q.d., day 1
# [14] = 15 mg, Median, MAD 15 mg q.d., day 14
smiles,measurement,setting,value
"Fc1ccccc1Cc1nc(-c2nc(C(F)(F)F)n[nH]2)cn2ccnc12 [zagociguat, 8‐(2‐fluorobenzyl)‐6‐(3‐(trifluoromethyl)‐1H‐1,2,4‐triazol‐5‐yl)imidazo[1,2‐a]pyrazine]",AUC,"both, 2 mg, GeoMean, MAD 2 mg q.d., day 14",16900 ng·h/mL
same,AUC,"both, 2 mg, Median, MAD 2 mg q.d., day 1",4520 ng·h/mL
same,AUC,"both, 2 mg, Median, MAD 2 mg q.d., day 14",17000 ng·h/mL
same,Cmax,"2 mg, GeoMean, MAD 2 mg q.d., day 1",260 ng/mL
same,Cmax,[1],880 ng/mL
same,Cmax,"2 mg, Median, MAD 2 mg q.d., day 1",268 ng/mL
same,Cmax,[2],888 ng/mL
same,concentration at 11 day,"2 mg, GeoMean, MAD 2 mg q.d.",587 ng/mL
same,concentration at 12 day,"2 mg, GeoMean, MAD 2 mg q.d.",593 ng/mL
same,concentration at 13 day,"2 mg, GeoMean, MAD 2 mg q.d.",616 ng/mL
same,concentration at 14 day,[1],624 ng/mL
same,concentration at 11 day,"2 mg, Median, MAD 2 mg q.d.",579 ng/mL
same,concentration at 12 day,"2 mg, Median, MAD 2 mg q.d.",584 ng/mL
same,concentration at 13 day,"2 mg, Median, MAD 2 mg q.d.",610 ng/mL
same,concentration at 14 day,[2],632 ng/mL
same,Tmax,"2 mg, T max, Median, MAD 2 mg q.d., day 1",1 h
same,Tmax,"2 mg, T max, Median, MAD 2 mg q.d., day 14",1 h
same,AUC,[3],11000 ng·h/mL
same,AUC,[4],42100 ng·h/mL
same,AUC,[5],11500 ng·h/mL
same,AUC,[6],43900 ng·h/mL
same,Cmax,[3],602 ng/mL
same,Cmax,[4],2080 ng/mL
same,Cmax,[5],597 ng/mL
same,Cmax,[6],2230 ng/mL
same,concentration at 1 day,[3],389 ng/mL
same,concentration at 11 day,"5 mg, GeoMean, MAD 5 mg q.d.",1480 ng/mL
same,concentration at 12 day,"5 mg, GeoMean, MAD 5 mg q.d.",1500 ng/mL
same,concentration at 13 day,"5 mg, GeoMean, MAD 5 mg q.d.",1510 ng/mL
same,concentration at 14 day,[4],1540 ng/mL
same,concentration at 1 day,[5],410 ng/mL
same,concentration at 11 day,"5 mg, Median, MAD 5 mg q.d.",1540 ng/mL
same,concentration at 12 day,"5 mg, Median, MAD 5 mg q.d.",1580 ng/mL
same,concentration at 13 day,"5 mg, Median, MAD 5 mg q.d.",1580 ng/mL
same,concentration at 14 day,[6],1640 ng/mL
same,Tmax,"5 mg, T max, Median, MAD 5 mg q.d., day 1",2 h
same,Tmax,"5 mg, T max, Median, MAD 5 mg q.d., day 14",3 h
same,AUC,[7],20100 ng·h/mL
same,AUC,[8],76800 ng·h/mL
same,AUC,[9],21500 ng·h/mL
same,AUC,[10],82100 ng·h/mL
same,Cmax,[7],1070 ng/mL
same,Cmax,[8],3910 ng/mL
same,Cmax,[9],1140 ng/mL
same,Cmax,[10],4050 ng/mL
same,concentration at 1 day,[7],751 ng/mL
same,concentration at 11 day,"10 mg, GeoMean, MAD 10 mg q.d.",2760 ng/mL
same,concentration at 12 day,"10 mg, GeoMean, MAD 10 mg q.d.",2910 ng/mL
same,concentration at 13 day,"10 mg, GeoMean, MAD 10 mg q.d.",2840 ng/mL
same,concentration at 14 day,[8],2850 ng/mL
same,concentration at 1 day,[9],750 ng/mL
same,concentration at 11 day,"10 mg, Median, MAD 10 mg q.d.",3090 ng/mL
same,concentration at 12 day,"10 mg, Median, MAD 10 mg q.d.",3240 ng/mL
same,concentration at 13 day,"10 mg, Median, MAD 10 mg q.d.",3190 ng/mL
same,concentration at 14 day,[10],2820 ng/mL
same,Tmax,"10 mg, T max, Median, MAD 10 mg q.d., day 1",3 h
same,Tmax,"10 mg, T max, Median, MAD 10 mg q.d., day 14",2.2 h
same,AUC,[11],31300 ng·h/mL
same,AUC,[12],116000 ng·h/mL
same,AUC,[13],30100 ng·h/mL
same,AUC,[14],112000 ng·h/mL
same,Cmax,[11],1620 ng/mL
same,Cmax,[12],5850 ng/mL
same,Cmax,[13],1530 ng/mL
same,Cmax,[14],5800 ng/mL
same,Tmax,"15 mg, T max, Median, MAD 15 mg q.d., day 1",3 h
same,Tmax,"15 mg, T max, Median, MAD 15 mg q.d., day 14",3.5 h
same,Tmax,"Median observed T max, range, MAD all doses, days 1 and 14",1 to 3.5 h
same,Drug accumulation,treatment period of 14 days,moderate drug accumulation

# From paper PMC10432884 (Clinical and Translational Science, 2023)
